Data set [1] deals with T1, ALK tyrosine kinase receptor (Homo sapiens, UniProt Q9UM73). Description: Inhibition of human ALK cytoplasmic domain expressed in baculovirus using GST-PLCgamma as substrate preincubated for 15 mins before substrate addition measured after 1 hr by time resolved fluorescence assay.
Data set [2] concerns the target T1, ALK tyrosine kinase receptor. Description: Inhibition of ALK tyrosine phosphorylation in human Karpas-299 cells after 2 hrs in presence of mouse plasma. The class given is cell-based.
Data set [3] in a line: AUC (0 to 12 hrs) in rat 55 mg/kg, po. The class given is ADME, organism-based. The arrangement: time < 12 hr, dose 55 mg/kg, route oral. To be noted: plasma. Summed up:
(§1)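 Rat oral dose escalation at 10, 30, 55 and 100 mg/kg. Gavage at 5 mL/kg in 40% HPβCD after an overnight fast. Serial tail-vein blood was drawn into heparinized tubes. Plasma was protein-precipitated with acetonitrile and assayed by LC-MS/MS. Cmax and AUC0–12 were derived noncompartmentally; n = 2 at 10 mg/kg.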

Data set [4] is described as follows: AUC (0 to 12 hrs) in rat 100 mg/kg, po. In kind it is ADME, organism-based. Details: time < 12 hr, dose 100 mg/kg, route oral. To be noted: plasma. A digest of the protocol: as §1
A further data set deals with KARPAS-299. The data set is described as follows: Antitumor activity against human KARPAS299 cells expressing NPM-ALK xenografted in SCID mouse assessed as tumor stasis up to 100 mg/kg, po bid for 12 days. Details: dose 100 mg/kg. In kind it is functional, organism-based. Background: In xenograft studies the graft and the host belong to different species.
Data set [5] concerns Rattus norvegicus. Description: Ratio of Cmax at 10 mg/kg, po to Cmax at 100 mg/kg, po in rat. The class given is ADME, organism-based. To be noted: in vivo. Summed up: (§2)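 Oral dose-escalation PK study in rats at 10, 30, 55 and 100 mg/kg. […] The ratio compares the 10 mg/kg value with the 100 mg/kg value.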
The nature of data set [6]: AUC (0 to 12 hrs) in rat 10 mg/kg, po. The class given is ADME, organism-based. The arrangement: time < 12 hr, dose 10 mg/kg, route oral. To be noted: plasma. Summed up: as §1
Data set [7] has as its system Rattus norvegicus. The data set is described as follows: Ratio of AUC (0 to 12 h) at 10 mg/kg, po to AUC (0 to 12 h) at 100 mg/kg, po in rat. The settings on record: in vivo. The class given is ADME, organism-based. A digest of the protocol:
as §2

The nature of data set [8]: Cmax in rat at 55 mg/kg, po. The class given is ADME, organism-based. Details: dose 55 mg/kg, route oral. The settings on record: in vivo. Summed up: as §1
Data set [9] in a line: Cmax in rat at 100 mg/kg, po. In kind it is ADME, organism-based. The arrangement: dose 100 mg/kg, route oral. The settings on record: in vivo. A digest of the protocol:
as §1

Data set [10] can be described thus: Cmax in rat at 30 mg/kg, po. The class given is ADME, organism-based. The arrangement: dose 30 mg/kg, route oral. To be noted: in vivo. A digest of the protocol:
as §1

Data set [11] is described as follows: Cmax in rat at 10 mg/kg, po. In kind it is ADME, organism-based. Details: dose 10 mg/kg, route oral. The settings on record: in vivo. Summed up: as §1
Data set [12] is described as follows: AUC (0 to 12 hrs) in rat 30 mg/kg, po. In kind it is ADME, organism-based. Details: time < 12 hr, dose 30 mg/kg, route oral. To be noted: plasma. A digest of the protocol: as §1

Active and inactive are the calls of the source. The calls are words filed in the database; no cut-off is given here.

These results are taken from ChEMBL document CHEMBL2062375, “Discovery of an orally efficacious inhibitor of anaplastic lymphoma kinase” (J Med Chem, 2012).

T1 sequence (Q9UM73 whole entry, the tested form may be a part): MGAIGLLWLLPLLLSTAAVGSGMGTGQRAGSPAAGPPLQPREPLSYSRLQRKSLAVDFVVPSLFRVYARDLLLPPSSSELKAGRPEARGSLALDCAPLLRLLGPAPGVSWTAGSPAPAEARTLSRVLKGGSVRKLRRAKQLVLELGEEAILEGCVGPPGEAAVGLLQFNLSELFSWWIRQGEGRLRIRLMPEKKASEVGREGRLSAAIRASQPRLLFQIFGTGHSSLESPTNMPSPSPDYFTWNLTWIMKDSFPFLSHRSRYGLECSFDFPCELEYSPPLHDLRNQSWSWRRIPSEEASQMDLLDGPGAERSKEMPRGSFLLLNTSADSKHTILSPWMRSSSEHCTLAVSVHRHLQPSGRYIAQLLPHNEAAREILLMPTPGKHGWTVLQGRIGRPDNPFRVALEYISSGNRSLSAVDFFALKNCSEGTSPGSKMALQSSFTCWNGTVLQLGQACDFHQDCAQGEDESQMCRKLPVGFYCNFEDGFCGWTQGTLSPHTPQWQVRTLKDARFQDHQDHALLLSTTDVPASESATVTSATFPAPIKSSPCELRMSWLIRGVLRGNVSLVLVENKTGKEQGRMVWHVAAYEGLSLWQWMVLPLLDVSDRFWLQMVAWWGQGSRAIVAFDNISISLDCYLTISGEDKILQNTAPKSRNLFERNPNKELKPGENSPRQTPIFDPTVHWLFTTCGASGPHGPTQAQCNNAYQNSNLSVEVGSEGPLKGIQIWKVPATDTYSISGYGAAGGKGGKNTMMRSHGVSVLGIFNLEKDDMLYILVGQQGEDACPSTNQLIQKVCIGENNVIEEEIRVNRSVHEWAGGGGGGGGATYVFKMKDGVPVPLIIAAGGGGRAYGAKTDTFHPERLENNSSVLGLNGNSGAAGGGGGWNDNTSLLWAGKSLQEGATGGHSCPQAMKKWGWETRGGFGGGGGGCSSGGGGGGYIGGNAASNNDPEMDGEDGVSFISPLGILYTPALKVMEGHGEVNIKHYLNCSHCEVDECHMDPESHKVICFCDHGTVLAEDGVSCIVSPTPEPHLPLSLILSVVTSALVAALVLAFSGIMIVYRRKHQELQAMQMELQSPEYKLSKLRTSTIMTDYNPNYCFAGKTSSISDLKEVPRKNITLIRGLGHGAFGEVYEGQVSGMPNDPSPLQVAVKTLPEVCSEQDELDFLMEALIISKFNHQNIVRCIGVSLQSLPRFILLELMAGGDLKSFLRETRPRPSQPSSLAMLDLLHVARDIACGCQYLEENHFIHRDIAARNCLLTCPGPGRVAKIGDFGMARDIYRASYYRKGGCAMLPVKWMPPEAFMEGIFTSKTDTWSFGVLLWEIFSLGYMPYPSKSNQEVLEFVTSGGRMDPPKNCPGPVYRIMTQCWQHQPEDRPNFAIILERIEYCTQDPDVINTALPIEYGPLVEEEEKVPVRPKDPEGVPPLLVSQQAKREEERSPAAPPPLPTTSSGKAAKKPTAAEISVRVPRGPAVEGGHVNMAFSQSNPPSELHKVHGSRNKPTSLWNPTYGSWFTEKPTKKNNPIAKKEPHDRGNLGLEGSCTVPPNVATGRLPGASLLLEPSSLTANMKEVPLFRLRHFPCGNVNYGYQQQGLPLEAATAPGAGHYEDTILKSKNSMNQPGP

For `COc1c(Nc2ncc(Cl)c(N[C@H]3[C@@H](C(N)=O)[C@@H]4C=C[C@H]3C4)n2)ccc2c1CC[C@H](N1CCOCC1)CC2`, the IC50 (in general, the concentration needed to halve the response being measured) in data set [1] worked out at 35 nM; in [2], 120 nM.

With `CCN1C(=O)CCCc2c1ccc(Nc1ncc(Cl)c(N[C@H]3[C@@H](C(N)=O)[C@@H]4C=C[C@H]3C4)n1)c2OC`, the IC50 in data set [2] was determined as 45 nM. Moreover, the AUC(0-t) (usually the area under the concentration-time curve up to a stated or last time point) at 12 h in data set [3] is 13800 ng·h/mL; in data set [4], 14000 ng·h/mL; in [6] it was 6020 ng·h/mL; in data set [12], 11800 ng·h/mL. The result in the data set with KARPAS-299 was Active. Moreover, the Ratio in the data set on Rattus norvegicus [5] and in the data set with Rattus norvegicus [7] was 2 each time. The maximum concentration (Cmax) – broadly, the highest concentration seen after dosing – in [8] stood at 1450 ng/mL; in [9] it was 1550 ng/mL; in data set [10], 1360 ng/mL; in [11], 925 ng/mL.
